Source: ChEMBL document CHEMBL3351557, “Discovery of Potent and Simplified Piperidinone-Based Inhibitors of the MDM2-p53 Interaction” (ACS Med Chem Lett, 2014)
Calls of active or inactive are those of the source. The calls are words filed in the database; no cut-off is given here.

What was measured:
[1] = molecular target: T1, Tumour suppressor p53/oncoprotein Mdm2 (Homo sapiens, UniProt Q00987); experiment: Inhibition of human MDM2 (1-188 aa) -p53 (1-83 aa) interaction expressed in Escherichia coli after 18 hrs by HTRF assay
[2] = molecular target: T1, Tumour suppressor p53/oncoprotein Mdm2; experiment: Inhibition of human MDM2 (1-188 aa) -p53 (1-83 aa) interaction expressed in Escherichia coli after 18 hrs by HTRF assay in presence of 15% human serum
SJSA-1 [3] = experiment: Antiproliferative activity against human SJSA1 cells after 3 days by EdU incorporation-based HCS assay in presence of 10% human serum; format: functional, cell-based; conditions: SJSA-1, 72 h
[4] = Clearance in rat at 0.5 mg/kg, iv; format: ADME, organism-based; design: dose 0.5 mg/kg, route intravenous; conditions: in vivo
[5] = Half life in rat at 0.5 mg/kg, iv; format: ADME, organism-based; design: dose 0.5 mg/kg, route intravenous; conditions: in vivo
[6] = Intrinsic clearance in rat hepatocytes assessed per million cells; format: ADME, cell-based, Hepatocyte; conditions: read-out: CLH
[7] = Clearance in mouse at 1 mg/kg, iv; format: ADME, organism-based; design: dose 1 mg/kg, route intravenous; conditions: in vivo
[8] = Oral bioavailability in mouse at 5 mg/kg; format: ADME, organism-based; conditions: in vivo
[9] = Oral bioavailability in rat at 2 mg/kg; format: ADME, organism-based; conditions: in vivo
SJSA-1 [10] = experiment: Increase in p21 mRNA expression in tumor of human SJSA1 cells xenografted athymic nude mouse at 100 mg/kg, po as single dose administered 2 weeks post implantation measured 4 hrs post dose relative to vehicle-treated control; format: functional, organism-based; design: dose 100 mg/kg
Procedure, shortened: (§1)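 SJSA-1 osteosarcoma cells were implanted in mice 2 weeks before a single oral dose (100 or 200 mg/kg in one study; 50, 100 or 200 mg/kg in another). Tumour p21 mRNA, a p53 transcriptional target, was measured at several times after dosing and expressed relative to vehicle-treated controls.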

SJSA-1 [11] = experiment: Increase in p21 mRNA expression in tumor of human SJSA1 cells xenografted athymic nude mouse compound administered as single oral dose 2 weeks post implantation measured 4 to 8 hrs post dose relative to vehicle-treated control; format: functional; procedure, shortened: as §1
SJSA-1 [12] = experiment: Increase in p21 mRNA expression in tumor of human SJSA1 cells xenografted athymic nude mouse at 50 to 200 mg/kg, po administered as single dose 2 weeks post implantation relative to vehicle-treated control; format: functional, organism-based; procedure, shortened: as §1
SJSA-1 [13] = experiment: Antitumor activity against human SJSA1 cells xenografted in athymic nude mouse assessed as tumor growth inhibition at 100 mg/kg, po qd administered 2 weeks post implantation relative to vehicle-treated control; conditions: SJSA-1, po, 336 h, read-out: TGI
SJSA-1 [14] = experiment: Antitumor activity against human SJSA1 cells xenografted in athymic nude mouse assessed as tumor growth inhibition at 50 mg/kg, po bid administered 2 weeks post implantation relative to vehicle-treated control; conditions: SJSA-1, po, 336 h, read-out: TGI
Mus musculus [15] = experiment: Toxicity in human SJSA1 cells xenografted athymic nude mouse assessed as body weight loss at 200 mg/kg, po qd administered 2 weeks post implantation; format: organism-based, SJSA-1; design: dose 200 mg/kg, route oral; conditions: in vivo, 336 h
Procedure, shortened: (§2)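 Female athymic nude mice were implanted subcutaneously with 5 × 10⁶ SJSA-1 cells. Oral gavage of vehicle or compound (50, 100 or 200 mg/kg QD; 50 or 100 mg/kg BID) began on day 14, when tumours were about 200 mm³. There were 10 mice per group, and tumours were measured twice weekly.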

Mus musculus [16] = experiment: Toxicity in human SJSA1 cells xenografted athymic nude mouse assessed as body weight loss at 100 mg/kg, po bid administered 2 weeks post implantation; format: organism-based, SJSA-1; design: dose 100 mg/kg, route oral; conditions: in vivo, 336 h; procedure, shortened: as §2
[17] = Clearance in rat at 0.5 mg/kg, iv; conditions: in vivo
[18] = Intrinsic clearance in human hepatocytes assessed per million cells; format: ADME, cell-based, Hepatocyte; conditions: read-out: CLH
[19] = Bioavailability in rat at 0.5 mg/kg, iv; format: ADME, organism-based; conditions: in vivo
[20] = Clearance in mouse; format: ADME, organism-based; conditions: in vivo
[21] = Half life in mouse; format: ADME, organism-based; conditions: in vivo

T1 sequence (P04637 whole entry, the tested form may be a part): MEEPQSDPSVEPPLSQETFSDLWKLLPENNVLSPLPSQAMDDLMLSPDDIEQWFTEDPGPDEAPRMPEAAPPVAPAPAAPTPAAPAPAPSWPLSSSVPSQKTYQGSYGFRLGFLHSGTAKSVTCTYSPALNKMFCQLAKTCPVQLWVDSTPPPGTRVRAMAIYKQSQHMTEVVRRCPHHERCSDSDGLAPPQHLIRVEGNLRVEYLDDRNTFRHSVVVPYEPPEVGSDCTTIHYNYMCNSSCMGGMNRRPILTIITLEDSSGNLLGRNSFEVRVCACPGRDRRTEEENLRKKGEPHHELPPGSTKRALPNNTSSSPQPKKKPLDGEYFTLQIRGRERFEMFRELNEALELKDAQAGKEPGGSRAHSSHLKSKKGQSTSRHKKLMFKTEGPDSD
T1 sequence (Q00987 whole entry, the tested form may be a part): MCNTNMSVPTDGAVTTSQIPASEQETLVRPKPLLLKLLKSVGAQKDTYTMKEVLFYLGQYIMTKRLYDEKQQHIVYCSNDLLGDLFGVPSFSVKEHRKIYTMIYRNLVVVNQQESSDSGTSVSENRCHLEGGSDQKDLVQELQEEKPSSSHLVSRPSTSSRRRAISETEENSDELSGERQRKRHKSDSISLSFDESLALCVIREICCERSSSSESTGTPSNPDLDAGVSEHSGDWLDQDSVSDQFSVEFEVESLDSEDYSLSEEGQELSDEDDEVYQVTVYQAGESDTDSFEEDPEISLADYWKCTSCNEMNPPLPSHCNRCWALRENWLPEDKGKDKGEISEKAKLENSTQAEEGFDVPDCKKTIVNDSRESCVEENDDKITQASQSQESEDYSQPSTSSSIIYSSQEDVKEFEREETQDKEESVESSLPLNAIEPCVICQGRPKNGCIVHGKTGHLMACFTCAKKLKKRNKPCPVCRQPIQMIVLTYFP

Compound | IC50 [1] [nM] | IC50 [2] [nM] | IC50 (SJSA-1 [3]) [nM] | clearance [4] [mL/min/kg] | other results
CC[C@@H](c1cnco1)N1C(=O)[C@@](C)(CC(=O)O)C[C@H](c2cccc(Cl)c2)[C@H]1c1ccc(Cl)cc1 | 8 | 36 | 840 | – | –
CC[C@@H](c1cc(C)ccn1)N1C(=O)[C@@](C)(CC(=O)O)C[C@H](c2cccc(Cl)c2)[C@H]1c1ccc(Cl)cc1 | 6 | 60 | 890 | – | –
CC[C@@H](c1cccc(C)n1)N1C(=O)[C@@](C)(CC(=O)O)C[C@H](c2cccc(Cl)c2)[C@H]1c1ccc(Cl)cc1 | – | – | 280 | 15.5 | –
CC[C@@H](c1ncccc1C)N1C(=O)[C@@](C)(CC(=O)O)C[C@H](c2cccc(Cl)c2)[C@H]1c1ccc(Cl)cc1 | 5 | 183 | 310 | – | –
CC[C@@H](c1cccc(Cl)n1)N1C(=O)[C@@](C)(CC(=O)O)C[C@H](c2cccc(Cl)c2)[C@H]1c1ccc(Cl)cc1 | – | – | 210 | 20 | –
CC[C@@H]([C@H](C)OC)N1C(=O)[C@@](C)(CC(=O)O)C[C@H](c2cccc(Cl)c2)[C@H]1c1ccc(Cl)cc1 | – | – | 143 | – | –
CC[C@@H](c1ccc(C)cn1)N1C(=O)[C@@](C)(CC(=O)O)CC(c2cccc(Cl)c2)[C@H]1c1ccc(Cl)cc1 (single isomer, unassigned) | 7 | 123 | 900 | – | –
CCC[C@@H](c1ccccn1)N1C(=O)[C@@](C)(CC(=O)O)C[C@H](c2cccc(Cl)c2)[C@H]1c1ccc(Cl)cc1 | – | – | 990 | 3.33 | half-life [5]: 6.9 h
CC(C)N1C(=O)[C@@](C)(CC(=O)O)C[C@H](c2cccc(Cl)c2)[C@H]1c1ccc(Cl)cc1 | – | – | 380 | 17.3 | hepatocyte CLint [6]: 8.5 µL/min/1e6 cells; clearance [7]: 17.2 mL/min/kg; bioavailability [8]: 32%; bioavailability [9]: 48%; Activity (SJSA-1 [10]): Active; Activity (SJSA-1 [11]): Active; Activity (SJSA-1 [12]): Active; inhibition in vivo at 100 mg/kg (SJSA-1 [13]): 96%; inhibition in vivo at 50 mg/kg (SJSA-1 [14]): 82%; Activity (Mus musculus [15]): Toxic; Activity (Mus musculus [16]): Toxic; clearance [17]: 17.3 mL/min/kg
C[C@]1(CC(=O)O)C[C@H](c2cccc(Cl)c2)[C@@H](c2ccc(Cl)cc2)N(c2ccccc2)C1=O | 4 | 55 | – | 40.8 | –
C[C@]1(CC(=O)O)C[C@H](c2cccc(Cl)c2)[C@@H](c2ccc(Cl)cc2)N(c2ccccn2)C1=O | 13 | 122 | – | 36 | –
CCC(CC)N1C(=O)[C@@](C)(CC(=O)O)C[C@H](c2cccc(Cl)c2)[C@H]1c1ccc(Cl)cc1 | – | – | – | 7.5 | hepatocyte CLint [6]: 18.8 µL/min/1e6 cells; clearance [7]: 16.5 mL/min/kg; bioavailability [8]: 42%; bioavailability [9]: 38%; Activity (SJSA-1 [11]): Dose-dependent effect; Activity (SJSA-1 [12]; TDE = time-dependent effect): tde; clearance [17]: 7.5 mL/min/kg
CC[C@@H](c1ccccn1)N1C(=O)[C@@](C)(CC(=O)O)CC(c2cccc(Cl)c2)[C@H]1c1ccc(Cl)cc1 (single isomer, unassigned) | – | – | 430 | – | hepatocyte CLint [6]: 13 µL/min/1e6 cells; hepatocyte CLint [18]: 7 µL/min/1e6 cells; half-life [5]: 3.5 h; bioavailability [19]: 79%; clearance [20]: 51.7 mL/min/kg; half-life [21]: 1.9 h
C[C@@H](c1ccccn1)N1C(=O)[C@@](C)(CC(=O)O)C[C@H](c2cccc(Cl)c2)[C@H]1c1ccc(Cl)cc1 | 10 | 62 | 420 | – | –
CC(C)[C@@H](c1ccccn1)N1C(=O)[C@@](C)(CC(=O)O)C[C@H](c2cccc(Cl)c2)[C@H]1c1ccc(Cl)cc1 | – | – | 290 | – | –
CC[C@@H](c1ccncc1)N1C(=O)[C@@](C)(CC(=O)O)C[C@H](c2cccc(Cl)c2)[C@H]1c1ccc(Cl)cc1 | – | – | 460 | – | –
CC[C@@H]([C@@H]1CCCO1)N1C(=O)[C@@](C)(CC(=O)O)C[C@H](c2cccc(Cl)c2)[C@H]1c1ccc(Cl)cc1 | – | – | 123 | – | –
CC[C@@H](c1ncccn1)N1C(=O)[C@@](C)(CC(=O)O)C[C@H](c2cccc(Cl)c2)[C@H]1c1ccc(Cl)cc1 | – | – | 420 | – | –
CC[C@@H](c1cccc(C2CC2)n1)N1C(=O)[C@@](C)(CC(=O)O)CC(c2cccc(Cl)c2)[C@H]1c1ccc(Cl)cc1 (single isomer, unassigned) | – | – | 1820 | – | –
